Here are results for 71 molecules from ChEMBL document CHEMBL4513216, “Probing the Open Global Health Chemical Diversity Library for Multistage-Active Starting Points for Next-Generation Antimalarials” (ACS Infect Dis, 2020).

A short description of the data set: Toxicity liver stage against HepG2, at 10uM. The class given is cell-based. Details: test concentration 10 uM, cell line HepG2-A16-CD81EGFP. Conditions: human, HepG2-A16-CD81EGFP cells; read-out: INHIBITION
The essentials: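 Uninfected HepG2-A16-CD81EGFP cells, 3 × 10^3 per well, 1536-well, plated on prespotted compound at 10 μM final, parasite-free screening media added to match infected plates; puromycin 10 μM positive, DMSO 0.5% negative; run in parallel with 48 h PbLuc assay at 37 °C, 5% CO2; viability by CellTiter-Glo luminescence, normalized to controls.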
Turning to `Cc1nc2c(c(=O)n1C)CCN(Cc1cc3ccccc3[nH]1)CC2`, the cytotoxicity at 10 µM was -8.42%.

Turning to `CCc1nnc2n1CC(CNCc1nc(-c3ccsc3)no1)CC2` (stereo unspecified), the cytotoxicity at 10 µM is -5.34%.

In the case of `N#CCCN(Cc1ccccn1)C(=O)Nc1cccnc1`, the cytotoxicity at 10 µM was determined as 0.525%.

On to `CCn1ncnc1C(C)NC(=O)C1CCN(Cc2ccco2)CC1` (stereo unspecified), for which the cytotoxicity at 10 µM was -133%.

On to `CCCc1nc(C)c(C(=O)NC2CCN(c3ncccn3)CC2)s1`, for which the cytotoxicity at 10 µM worked out at 16.7%.

Consider `Cn1ncc(CN2CCc3onc(-c4cccc(F)c4)c3C2)c1C1CC1`, for which the cytotoxicity at 10 µM was found to be 1.31%.

On to `CC(C)C(NC(=O)NCCNc1ccccn1)c1cccs1` (stereo unspecified), for which the cytotoxicity at 10 µM is -8.13%.

Turning to `NC(=O)CN(C(=O)Cc1ccc(C(F)(F)F)cc1)C1CCCC1`, the cytotoxicity at 10 µM is -3.41%.

Consider `CCN(CC)CCn1cnc(-c2ccccc2)c1-c1cnc(C)s1`, for which the cytotoxicity at 10 µM came to 3.33%.

Regarding `Cc1cc(NC(=O)CN2CCc3cnc(C(C)C)nc3C2)on1`, the cytotoxicity at 10 µM was -12.1%.

With `CN1CCc2c(C#N)c(NCc3ccco3)n3cnnc3c2C1`, the cytotoxicity at 10 µM was -13.7%.

Turning to `Cc1nc(N(C)C)cc(C2(C)CCCNC2)n1` (stereo unspecified), the cytotoxicity at 10 µM amounted to 2.05%.

`COc1c(C(=O)NCc2cccnc2)nnn1Cc1ccccc1`: the cytotoxicity at 10 µM was found to be 12.5%.

As to `CC(C)N1CCO[C@H]2CN(C(=O)c3ccccn3)C[C@H]21`, the cytotoxicity at 10 µM was -67.6%.

Take `COC(=O)[C@H](C)NC(=O)Cn1ccc2ccc(F)cc21`: the cytotoxicity at 10 µM is -0.112%.

With `CC(NC(=O)CN(C)S(C)(=O)=O)c1ccc(F)cc1` (stereo unspecified), the cytotoxicity at 10 µM is -4.36%.

With `CN(C)C(=O)COC[C@H]1CC[C@@H]2[C@@H](CCN2Cc2ccco2)O1`, the cytotoxicity at 10 µM is -160%.

On to `CCN1CCN(C(=O)c2cc(-c3ccc(C)o3)n[nH]2)[C@H]2CS(=O)(=O)C[C@H]21`, for which the cytotoxicity at 10 µM is -4.25%.

For `O=C(c1ccc(F)cc1)N1CCOC(c2nc(-c3ncccn3)no2)C1` (stereo unspecified), the cytotoxicity at 10 µM was -12.4%.

Take `Cc1ccc(CN2CCCn3c(nc(Cn4ccnc4)cc3=O)C2)o1`: the cytotoxicity at 10 µM was found to be 5.89%.

Consider `O=C(c1cc(-c2cccnc2)[nH]n1)N1CCCC(c2cnccn2)C1` (stereo unspecified), for which the cytotoxicity at 10 µM came out at 6.21%.

As for `COc1cnc(CN2CC(=O)N(c3ccc(C)cc3)CC2C)cc1O` (stereo unspecified), the cytotoxicity at 10 µM amounted to 4.01%.

In the case of `Cc1cc(F)cc(S(=O)(=O)NC(=O)CCc2cncc(F)c2)c1`, the cytotoxicity at 10 µM is 7.78%.

Take `Cc1cc(CNCC2Cn3nnc(C)c3CO2)oc1C` (stereo unspecified): the cytotoxicity at 10 µM came to 6.65%.

With `N#CCSCCCN1CCN(C(=O)c2ccc(Cl)cc2)CC1`, the cytotoxicity at 10 µM was -10.3%.

On to `O=c1ncn(-c2cccc(F)c2)c2ncccc12`, for which the cytotoxicity at 10 µM is 4.19%.

Take `CC(C)c1cc(C(=O)N2C[C@@H]3CC[C@H]2CN(Cc2ccccn2)C3)no1`: the cytotoxicity at 10 µM came out at 2.46%.

As for `CC(=O)N1CCC(CCNC(C)Cc2ccc(F)cc2)CC1` (stereo unspecified), the cytotoxicity at 10 µM is -11.4%.

In the case of `Cc1cc(N2CCCC2c2cc(Nc3cnccn3)nc(C)n2)ncn1` (stereo unspecified), the cytotoxicity at 10 µM is -14%.

`O=C(Cc1cccs1)N1C[C@@H]2CN(Cc3ccoc3)CCO[C@@H]2C1`: the cytotoxicity at 10 µM is -70.8%.

In the case of `Cc1ccc([C@@H]2CN(C(=O)c3ccccc3C)C[C@H]2N(C)C)cc1`, the cytotoxicity at 10 µM was -8.29%.

With `CCCn1ncc(CN2C[C@@H]3CCCN3C[C@H]2CCSC)c1C`, the cytotoxicity at 10 µM was -11.2%.

`COCCN(C)CCN1CC2(CCN(C3CCOC3)CC2)OC1=O` (stereo unspecified): the cytotoxicity at 10 µM is 4.63%.

Turning to `COc1ccc(S(N)(=O)=O)cc1C(=O)N(C)Cc1cc(C)on1`, the cytotoxicity at 10 µM is -4.3%.

As to `O=C(NCC1CCC(c2ccnc3ncnn23)CC1)C1CC1` (stereo unspecified), the cytotoxicity at 10 µM came out at 9.17%.

As for `Cc1cc2n(n1)CC(CNCc1ccccc1-n1cccn1)CN2` (stereo unspecified), the cytotoxicity at 10 µM is -11.5%.

`CC1(c2ccccc2)CCCN(Cc2cncn2C2CCCC2)C1` (stereo unspecified): the cytotoxicity at 10 µM amounted to 16.3%.

Regarding `O=C(c1cccn1Cc1cccs1)N1CCCC1Cn1cccn1` (stereo unspecified), the cytotoxicity at 10 µM is -7.52%.

As to `COc1cccc(CC2(CO)CCCN(c3nccs3)C2)c1` (stereo unspecified), the cytotoxicity at 10 µM is -4.59%.

`O=C(NCCc1coc(-c2ccc(F)cc2)n1)NC1CCC(O)CC1` (stereo unspecified): the cytotoxicity at 10 µM was found to be 7.96%.

With `O=C(NC1CC1)C1CCN(c2snc3ccccc23)CC1`, the cytotoxicity at 10 µM was -5.43%.

In the case of `CN(C)C(=O)COCC1C[C@@H]2OCCN(Cc3ccco3)[C@H]2C1` (stereo partly specified), the cytotoxicity at 10 µM is 11.9%.

For the molecule `CCS(=O)(=O)N1CCCC2(COCCN(c3cnccn3)C2)C1` (stereo unspecified), the cytotoxicity at 10 µM is 10.2%.

Consider `COc1cc(N2C[C@H](C(=O)NCC3CC3)[C@@H]3CCO[C@@H]3C2)ncn1`, for which the cytotoxicity at 10 µM worked out at 2.87%.

With `CN(C)c1cccc(C2CCN(C3COCC3O)CC2)n1` (stereo unspecified), the cytotoxicity at 10 µM is -13.9%.

Turning to `O=C(NC1CC1)C1CCN(c2cccc(C(F)(F)F)n2)CC1`, the cytotoxicity at 10 µM stood at 5.17%.

Take `O=S(=O)(NCC1COc2ccccc2C1)N1CCCC1` (stereo unspecified): the cytotoxicity at 10 µM is -7.74%.

`Cc1noc(CNc2ccccc2C(=O)N2CCCC(O)C2)n1` (stereo unspecified): the cytotoxicity at 10 µM was -3.13%.

As to `CCCOc1c(CNC2CCSC2)cccc1OC` (stereo unspecified), the cytotoxicity at 10 µM worked out at 4.36%.

As to `CCn1cnnc1CN(C)C(=O)c1cc(COc2cccc(F)c2)[nH]n1`, the cytotoxicity at 10 µM is 12.3%.

Regarding `CCn1ccc(NC(=O)CCn2nc(C)c3ccccc32)n1`, the cytotoxicity at 10 µM was 4.51%.

In the case of `COCC1CN(Cc2ccc(C)o2)Cc2ncn(CC3CC3)c21` (stereo unspecified), the cytotoxicity at 10 µM was -11%.

For `CCN(Cc1nc(COC)no1)Cc1cccnc1NC`, the cytotoxicity at 10 µM is -43.7%.

Take `COCC(=O)NCC1CCC(c2nnc(-c3ccncc3)o2)CC1` (stereo unspecified): the cytotoxicity at 10 µM is -3.49%.

On to `CNC(=O)c1ccc2c(c1)C1(CCN(C(C)C)CC1)C(=O)N2`, for which the cytotoxicity at 10 µM was 12.6%.

With `Cc1cc(C)cc(OCC(O)CN2CCN(c3nccs3)CC2)c1` (stereo unspecified), the cytotoxicity at 10 µM is -7.32%.

As to `Cc1nccc(N2CCCC(c3nnc(Cn4ccnc4C)n3C)C2)n1` (stereo unspecified), the cytotoxicity at 10 µM was -2.04%.

As to `Cn1nnc2c1CCN(C(=O)C1CC1)C2COCCN1CCCC1` (stereo unspecified), the cytotoxicity at 10 µM was 8.33%.

With `O=C1CCC2(CCCN(CCn3cc(Cl)cn3)C2)CN1C1CCCC1` (stereo unspecified), the cytotoxicity at 10 µM was determined as 4.71%.

With `CCOc1nnc(CN(CC)CC(=O)NC(C)(C)C)s1`, the cytotoxicity at 10 µM was -13.7%.

In the case of `O=C1CCCN1CCCC(=O)N1CCCC(c2ccn[nH]2)C1` (stereo unspecified), the cytotoxicity at 10 µM is -22.8%.

With `N#Cc1ccc(OC2CCN(CC(=O)NCC3CCCO3)CC2)cc1` (stereo unspecified), the cytotoxicity at 10 µM was determined as 34.8%.

For the molecule `COCCC(=O)NCc1ccc(-c2ccccc2C(=O)O)nc1`, the cytotoxicity at 10 µM stood at 2.28%.

In the case of `COCCOc1ccc(NC(=O)N(CC2CCOC2)C2CC2)cn1` (stereo unspecified), the cytotoxicity at 10 µM is -1.29%.

Consider `FC(F)(F)c1ccc(-c2n[nH]c3c2CN(CC2CCOC2)CC3)cc1` (stereo unspecified), for which the cytotoxicity at 10 µM was -52.1%.

As for `N#Cc1ccccc1CN1CCC(CN2CCOCC2)C1` (stereo unspecified), the cytotoxicity at 10 µM was -4.5%.

Regarding `CCc1ccc(S(=O)(=O)Nc2cn(C)cc(Br)c2=O)cc1`, the cytotoxicity at 10 µM was -10.8%.

With `CC(=O)c1sc2nc3c(c(C(F)(F)F)c2c1N)CN(C(C)=O)CC3`, the cytotoxicity at 10 µM was -26%.

Consider `c1cc2c(c(-c3cc(N4CCOCC4)ncn3)c1)CCNC2`, for which the cytotoxicity at 10 µM was -22.5%.

For the molecule `COC(C)(C)CC(C)NCc1cc(-c2ccco2)on1` (stereo unspecified), the cytotoxicity at 10 µM was determined as 1.81%.

Regarding `O=C(Cc1cccc(F)c1)N1CCc2ncnc(NC3CC3)c2CC1`, the cytotoxicity at 10 µM is -98.5%.
